According to ChEMBL document CHEMBL1275246 (Bioorg Med Chem, 2010):

What was measured:
[1] = Biodistribution in iv dosed baboon heart by dynamic PET imaging analysis; format: ADME, organism-based; conditions: papio anubis, in vivo
Summary of the method: (§1)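 Female Papio anubis baboons; ketamine 10 mg/kg i.m. induction, then O2/N2O/isoflurane (1–4%). Radiotracer given through a radial arm vein catheter. Dynamic 3D PET over 90 min (55 frames), brain or torso in field of view. Regions of interest drawn on summed images give time-activity curves as decay-corrected %injected dose/cc.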

[2] = target: 5-hydroxytryptamine receptor 1B (Homo sapiens) (UniProt P28222); assay: Displacement of [3H][…] from human cloned 5HT1B receptor
[3] = target: D(1A) dopamine receptor (Homo sapiens) (UniProt P21728); assay: Displacement of [3H][…] from human cloned dopamine D1 receptor
D(1A) dopamine receptor (Homo sapiens), sequence (P21728 whole entry): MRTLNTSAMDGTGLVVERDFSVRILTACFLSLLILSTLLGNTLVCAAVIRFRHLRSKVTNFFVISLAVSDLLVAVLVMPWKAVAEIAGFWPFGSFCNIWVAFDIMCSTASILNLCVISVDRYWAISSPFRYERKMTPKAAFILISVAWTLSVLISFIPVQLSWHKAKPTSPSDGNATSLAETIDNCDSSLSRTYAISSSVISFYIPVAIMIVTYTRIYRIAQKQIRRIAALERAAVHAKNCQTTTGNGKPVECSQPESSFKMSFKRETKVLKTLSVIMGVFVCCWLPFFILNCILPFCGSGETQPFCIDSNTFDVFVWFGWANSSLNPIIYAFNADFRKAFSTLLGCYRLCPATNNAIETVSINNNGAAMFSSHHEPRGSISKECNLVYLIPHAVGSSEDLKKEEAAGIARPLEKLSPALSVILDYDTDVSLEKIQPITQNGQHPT

[4] = target: Alpha-1B adrenergic receptor (Homo sapiens) (UniProt P35368); assay: Displacement of [3H]prazosin from human cloned adrenergic Alpha-1B receptor
[5] = target: 5-hydroxytryptamine receptor 5A (Homo sapiens) (UniProt P47898); assay: Displacement of [3H]LSD from human cloned 5HT5A receptor
[6] = target: 5-hydroxytryptamine receptor 1A (Homo sapiens) (UniProt P08908); assay: Displacement of [3H]8-OH-DPAT from human cloned 5HT1A receptor
5-hydroxytryptamine receptor 1A (Homo sapiens), sequence (P08908 whole entry): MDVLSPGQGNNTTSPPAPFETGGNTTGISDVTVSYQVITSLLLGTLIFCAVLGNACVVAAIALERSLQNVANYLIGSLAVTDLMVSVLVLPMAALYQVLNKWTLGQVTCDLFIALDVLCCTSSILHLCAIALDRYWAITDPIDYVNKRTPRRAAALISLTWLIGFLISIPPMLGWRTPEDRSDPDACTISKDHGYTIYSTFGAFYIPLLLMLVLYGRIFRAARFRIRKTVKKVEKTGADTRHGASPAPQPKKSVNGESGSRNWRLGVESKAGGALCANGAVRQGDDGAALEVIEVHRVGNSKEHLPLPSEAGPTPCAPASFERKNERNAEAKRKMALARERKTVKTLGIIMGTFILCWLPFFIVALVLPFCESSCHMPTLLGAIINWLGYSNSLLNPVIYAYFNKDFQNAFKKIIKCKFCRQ

[7] = target: 5-hydroxytryptamine receptor 2C (Rattus norvegicus) (UniProt P08909); assay: Displacement of [3H]Mesulergine from rat cloned 5HT2C receptor
[8] = target: 5-hydroxytryptamine receptor 1E (Homo sapiens) (UniProt P28566); assay: Displacement of [3H]5-HT from human cloned 5HT1E receptor
5-hydroxytryptamine receptor 1E (Homo sapiens), sequence (P28566 whole entry): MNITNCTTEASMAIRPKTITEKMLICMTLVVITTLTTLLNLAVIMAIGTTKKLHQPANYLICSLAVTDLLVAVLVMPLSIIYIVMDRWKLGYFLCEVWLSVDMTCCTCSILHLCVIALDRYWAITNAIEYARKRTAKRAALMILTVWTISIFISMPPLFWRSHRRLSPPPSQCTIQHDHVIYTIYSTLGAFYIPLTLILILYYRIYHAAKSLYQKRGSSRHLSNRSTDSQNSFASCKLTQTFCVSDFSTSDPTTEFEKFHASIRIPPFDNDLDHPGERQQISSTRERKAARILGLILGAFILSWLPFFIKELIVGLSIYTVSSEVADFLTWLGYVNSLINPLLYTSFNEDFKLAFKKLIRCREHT

[9] = target: Muscarinic acetylcholine receptor M2 (Homo sapiens) (UniProt P08172); assay: Displacement of [3H]QNB from human cloned muscarinic M2 receptor
Muscarinic acetylcholine receptor M2 (Homo sapiens), sequence (P08172 whole entry): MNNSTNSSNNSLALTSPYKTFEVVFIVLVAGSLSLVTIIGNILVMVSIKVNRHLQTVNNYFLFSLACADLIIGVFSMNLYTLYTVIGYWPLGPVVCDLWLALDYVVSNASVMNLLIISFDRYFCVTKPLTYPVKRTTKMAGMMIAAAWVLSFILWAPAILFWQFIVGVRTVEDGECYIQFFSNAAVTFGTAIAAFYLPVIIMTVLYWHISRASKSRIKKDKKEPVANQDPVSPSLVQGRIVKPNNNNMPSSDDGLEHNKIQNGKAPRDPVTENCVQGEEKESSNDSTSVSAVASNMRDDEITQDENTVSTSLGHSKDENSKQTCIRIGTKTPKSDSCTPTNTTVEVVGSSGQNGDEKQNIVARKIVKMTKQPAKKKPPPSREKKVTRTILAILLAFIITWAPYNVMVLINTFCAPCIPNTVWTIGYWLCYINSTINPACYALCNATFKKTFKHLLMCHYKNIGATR

[10] = target: 5-hydroxytryptamine receptor 1D (Homo sapiens) (UniProt P28221); assay: Displacement of [3H][…] from human cloned 5HT1D receptor
5-hydroxytryptamine receptor 1D (Homo sapiens), sequence (P28221 whole entry): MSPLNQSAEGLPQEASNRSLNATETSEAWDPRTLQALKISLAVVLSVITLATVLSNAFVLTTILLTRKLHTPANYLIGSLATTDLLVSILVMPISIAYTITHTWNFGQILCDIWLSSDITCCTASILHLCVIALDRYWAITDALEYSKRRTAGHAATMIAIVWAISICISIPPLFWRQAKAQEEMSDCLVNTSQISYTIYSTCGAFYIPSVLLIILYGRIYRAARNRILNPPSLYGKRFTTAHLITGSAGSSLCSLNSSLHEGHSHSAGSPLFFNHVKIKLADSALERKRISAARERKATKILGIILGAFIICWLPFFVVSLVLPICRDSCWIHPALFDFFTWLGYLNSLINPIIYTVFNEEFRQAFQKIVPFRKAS

[11] = target: Histamine H2 receptor (Homo sapiens) (UniProt P25021); assay: Displacement of [3H]Tiotidine from human cloned histamine H2 receptor
[12] = target: D(3) dopamine receptor (Rattus norvegicus) (UniProt P19020); assay: Displacement of [3H]N-methylspiperone from rat cloned dopamine D3 receptor
D(3) dopamine receptor (Rattus norvegicus), sequence (P19020 whole entry): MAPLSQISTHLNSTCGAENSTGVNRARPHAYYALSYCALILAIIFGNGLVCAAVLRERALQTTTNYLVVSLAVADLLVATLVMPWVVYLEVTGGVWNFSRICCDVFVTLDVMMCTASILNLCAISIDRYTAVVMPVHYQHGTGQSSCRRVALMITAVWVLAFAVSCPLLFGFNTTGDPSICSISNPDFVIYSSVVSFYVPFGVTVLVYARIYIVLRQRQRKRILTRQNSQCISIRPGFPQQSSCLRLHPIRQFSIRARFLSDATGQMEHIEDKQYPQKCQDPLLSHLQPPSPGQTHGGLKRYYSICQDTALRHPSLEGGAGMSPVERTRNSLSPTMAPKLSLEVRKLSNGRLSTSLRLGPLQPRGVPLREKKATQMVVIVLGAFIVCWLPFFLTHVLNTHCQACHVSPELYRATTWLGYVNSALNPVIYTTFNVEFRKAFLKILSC

[13] = target: 5-hydroxytryptamine receptor 2B (Homo sapiens) (UniProt P41595); assay: Displacement of [3H]LSD from human cloned 5HT2B receptor
5-hydroxytryptamine receptor 2B (Homo sapiens), sequence (P41595 whole entry): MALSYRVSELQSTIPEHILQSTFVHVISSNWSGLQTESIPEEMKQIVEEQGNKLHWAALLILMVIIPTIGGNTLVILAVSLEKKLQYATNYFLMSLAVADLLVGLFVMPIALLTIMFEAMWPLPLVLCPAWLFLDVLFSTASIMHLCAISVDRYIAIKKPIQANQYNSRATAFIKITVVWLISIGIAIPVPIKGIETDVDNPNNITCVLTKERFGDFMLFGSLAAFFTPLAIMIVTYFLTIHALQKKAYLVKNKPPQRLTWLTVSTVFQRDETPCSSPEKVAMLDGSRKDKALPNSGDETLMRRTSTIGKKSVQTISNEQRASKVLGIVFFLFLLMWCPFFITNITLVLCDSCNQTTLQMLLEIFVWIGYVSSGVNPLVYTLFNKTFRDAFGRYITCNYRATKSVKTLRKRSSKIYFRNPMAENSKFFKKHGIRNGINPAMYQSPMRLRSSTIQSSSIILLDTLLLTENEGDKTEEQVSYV

[14] = Biodistribution in iv dosed baboon heart by dynamic PET imaging analysis in presence of metergoline; format: ADME, organism-based; conditions: papio anubis, in vivo
Summary of the method: (§2)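 Baboons anesthetized (ketamine i.m., then isoflurane/N2O/O2). […] Dynamic 3D PET for 90 min, brain or torso in view. Region time-activity curves as decay-corrected %ID/cc.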

[15] = target: D(4) dopamine receptor (Homo sapiens) (UniProt P21917); assay: Displacement of [3H]N-methylspiperone from human cloned dopamine D4 receptor
D(4) dopamine receptor (Homo sapiens), sequence (P21917 whole entry): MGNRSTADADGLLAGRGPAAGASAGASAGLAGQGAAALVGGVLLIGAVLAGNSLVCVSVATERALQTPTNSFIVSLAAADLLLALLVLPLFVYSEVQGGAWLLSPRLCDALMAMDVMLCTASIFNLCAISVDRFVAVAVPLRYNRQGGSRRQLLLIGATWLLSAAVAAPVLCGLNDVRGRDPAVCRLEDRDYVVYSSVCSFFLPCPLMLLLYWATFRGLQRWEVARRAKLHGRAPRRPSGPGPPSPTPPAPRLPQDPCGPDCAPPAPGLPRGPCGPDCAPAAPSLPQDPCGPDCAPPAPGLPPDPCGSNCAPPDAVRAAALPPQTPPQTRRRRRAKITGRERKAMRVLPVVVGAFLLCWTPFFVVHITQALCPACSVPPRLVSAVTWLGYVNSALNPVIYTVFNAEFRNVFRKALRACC

[16] = target: 5-hydroxytryptamine receptor 4 (Homo sapiens) (UniProt Q13639); assay: Binding affinity to human cloned 5HT4 receptor
[17] = target: 5-hydroxytryptamine receptor 3A (Homo sapiens) (UniProt P46098); assay: Displacement of [3H]LY278584 from human cloned 5HT3 receptor
5-hydroxytryptamine receptor 3A (Homo sapiens), sequence (P46098 whole entry): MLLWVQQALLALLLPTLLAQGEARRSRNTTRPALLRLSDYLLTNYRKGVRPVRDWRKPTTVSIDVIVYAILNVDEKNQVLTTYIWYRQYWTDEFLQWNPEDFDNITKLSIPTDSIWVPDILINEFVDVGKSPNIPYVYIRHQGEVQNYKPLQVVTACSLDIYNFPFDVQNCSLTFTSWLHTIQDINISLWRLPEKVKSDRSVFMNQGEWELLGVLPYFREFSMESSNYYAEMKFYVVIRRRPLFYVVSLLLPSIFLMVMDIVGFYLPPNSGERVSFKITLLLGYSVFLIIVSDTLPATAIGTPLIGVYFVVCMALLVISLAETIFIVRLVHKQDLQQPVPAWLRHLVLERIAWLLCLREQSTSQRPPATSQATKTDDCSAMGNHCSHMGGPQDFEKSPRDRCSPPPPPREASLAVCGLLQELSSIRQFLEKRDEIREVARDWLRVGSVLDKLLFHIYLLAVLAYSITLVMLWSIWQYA

[18] = target: Sodium-dependent noradrenaline transporter (Homo sapiens) (UniProt P23975); assay: Displacement of [3H]nisoxetine from human cloned NET
[19] = target: Alpha-2A adrenergic receptor (Homo sapiens) (UniProt P08913); assay: Displacement of [3H]clonidine from human cloned adrenergic alpha-2a receptor
[20] = target: Prostaglandin E2 receptor EP3 subtype (Homo sapiens) (UniProt P43115); assay: Displacement of [3H]PGE2 from human cloned EP3 receptor
[21] = target: Delta-type opioid receptor (Homo sapiens) (UniProt P41143); assay: Displacement of [3H]DADLE from human cloned delta opioid receptor
[22] = target: Prostaglandin E2 receptor EP4 subtype (Homo sapiens) (UniProt P35408); assay: Displacement of [3H]PGE2 from human cloned EP4 receptor
[23] = target: Muscarinic acetylcholine receptor M4 (Homo sapiens) (UniProt P08173); assay: Displacement of [3H]QNB from human cloned muscarinic M4 receptor
Muscarinic acetylcholine receptor M4 (Homo sapiens), sequence (P08173 whole entry): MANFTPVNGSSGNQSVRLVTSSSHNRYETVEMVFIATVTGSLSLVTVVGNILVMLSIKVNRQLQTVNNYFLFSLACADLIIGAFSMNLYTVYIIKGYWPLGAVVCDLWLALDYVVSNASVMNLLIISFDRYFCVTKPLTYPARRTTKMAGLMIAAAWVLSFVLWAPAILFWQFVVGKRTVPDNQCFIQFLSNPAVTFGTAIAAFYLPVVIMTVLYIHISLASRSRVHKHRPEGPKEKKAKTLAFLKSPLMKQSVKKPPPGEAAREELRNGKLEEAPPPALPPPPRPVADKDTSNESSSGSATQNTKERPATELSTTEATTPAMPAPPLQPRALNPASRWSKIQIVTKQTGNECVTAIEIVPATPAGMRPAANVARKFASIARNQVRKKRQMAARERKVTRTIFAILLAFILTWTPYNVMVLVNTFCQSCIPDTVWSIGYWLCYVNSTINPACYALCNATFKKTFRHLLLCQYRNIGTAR

[24] = target: Histamine H4 receptor (Homo sapiens) (UniProt Q9H3N8); assay: Displacement of [3H]histamine from human cloned histamine H4 receptor
[25] = target: Alpha-1A adrenergic receptor (Homo sapiens) (UniProt P35348); assay: Displacement of [3H]prazosin from human cloned adrenergic alpha1A receptor
[26] = target: Kappa-type opioid receptor (Rattus norvegicus) (UniProt P34975); assay: Displacement of [3H]U69593 from rat cloned kappa opioid receptor
[27] = target: D(2) dopamine receptor (Homo sapiens) (UniProt P14416); assay: Displacement of [3H]N-methylspiperone from human cloned dopamine D2 receptor
D(2) dopamine receptor (Homo sapiens), sequence (P14416 whole entry): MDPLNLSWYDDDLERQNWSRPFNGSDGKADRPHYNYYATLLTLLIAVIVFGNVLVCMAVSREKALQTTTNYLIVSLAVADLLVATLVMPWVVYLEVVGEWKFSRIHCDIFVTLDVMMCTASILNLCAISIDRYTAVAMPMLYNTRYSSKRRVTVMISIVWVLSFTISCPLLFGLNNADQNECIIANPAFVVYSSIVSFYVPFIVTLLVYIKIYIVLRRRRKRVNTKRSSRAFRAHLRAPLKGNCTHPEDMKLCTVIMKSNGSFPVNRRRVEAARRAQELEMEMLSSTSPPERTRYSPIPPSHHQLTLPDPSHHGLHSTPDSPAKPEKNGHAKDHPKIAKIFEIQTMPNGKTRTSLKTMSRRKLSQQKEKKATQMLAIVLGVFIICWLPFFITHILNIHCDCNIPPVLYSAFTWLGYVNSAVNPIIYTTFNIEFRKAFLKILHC

[28] = target: Alpha-2C adrenergic receptor (Homo sapiens) (UniProt P18825); assay: Displacement of [3H]clonidine from human cloned adrenergic alpha2c receptor
[29] = Lipophilicity, log D of compound in phosphate buffer solution at pH 7.4; format: physicochemical
Summary of the method: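 Formulated radiotracer partitioned between octanol and phosphate buffer pH 7.4: vortexed 2 min, centrifuged 2 min. Octanol layer serially re-extracted with fresh buffer to give six sample sets, each phase well-counted. logD = log(decay-corrected octanol activity ×10/decay-corrected buffer activity) for each set.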

[30] = Drug uptake in iv dosed baboon occipital cortex in presence of altanserin; format: ADME, organism-based; conditions: papio anubis, in vivo
Summary of the method: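 Baboon pretreated with altanserin 0.5 mg/kg, dissolved in 2% HCl in EtOH, diluted with saline to 30 mL, filter-sterilized (final pH ~5.5). Given 15 min before i.v. radiotracer. Anesthetized animal (ketamine, then isoflurane). 90-min dynamic 3D brain PET; region curves as decay-corrected %ID/cc.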

[31] = Drug uptake in iv dosed baboon occipital cortex in presence of metergoline; format: ADME, organism-based; conditions: papio anubis, in vivo; summary of the method: as §2
[32] = Biodistribution in iv dosed baboon gall bladder by dynamic PET imaging analysis; format: ADME, organism-based; conditions: papio anubis, in vivo; summary of the method: as §1
[33] = Plasma protein binding in baboon after 10 mins; format: ADME, cell-free; conditions: papio anubis, read-out: PPB
Summary of the method: (§3)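 Radiotracer in saline added to pooled baboon plasma (from ≥4 animals). Mixed by inversion, incubated 10 min at room temperature. Total activity sampled. Plasma then centrifuged 10 min through a Centrifree ultrafiltration unit and filtrate counted. %unbound = filtrate activity ×100/total activity.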

[34] = Drug uptake in iv dosed baboon occipital cortex in presence of citalopram; format: ADME, organism-based; conditions: papio anubis, in vivo
Summary of the method: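 Citalopram-HBr 5.0 mg/kg (as free base) in 10 mL saline, filter-sterilized, i.v. bolus 20 min before radiotracer in anesthetized baboons. 90-min dynamic 3D brain PET. Region time-activity curves as decay-corrected %ID/cc.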

[35] = Drug uptake in iv dosed baboon frontal cortex in presence of metergoline; format: ADME, organism-based; conditions: papio anubis, in vivo; summary of the method: as §2
[36] = Fraction unbound in baboon plasma after 10 mins; format: ADME, cell-free; conditions: papio anubis; summary of the method: as §3
Brain = assay: Biodistribution in iv dosed baboon brain after 2 to 10 mins by PET imaging analysis; format: ADME, organism-based; conditions: papio anubis, in vivo; summary of the method: as §1

SMILES: CN1C[C@H](CNC(=O)OCc2ccccc2)C[C@@H]2c3cccc4c3c(cn4C)C[C@H]21 [METERGOLINE]
- Drug uptake [1]: Active
- Activity [2]: 28 nM
- Activity [3]: 9 nM
- Activity [4]: 123 nM
- Activity [5]: 562 nM
- Activity [6]: 10 nM
- Activity [7]: 9.5 nM
- Activity [8]: 1660 nM
- Activity [9]: 17.7 nM
- Activity [10]: 0.9 nM
- Activity [11]: 104 nM
- Activity [12]: 14 nM
- Activity [13]: 2.6 nM
- Drug uptake [14]: Active
- Activity [15]: 4.9 nM
- Activity [16]: 1270 nM
- Activity [17]: > 10 µM
- Activity [18]: 1130 nM
- Activity [19]: 31 nM
- Activity [20]: 21.7 nM
- Activity [21]: 18.9 nM
- Activity [22]: 15.2 nM
- Activity [23]: 36.9 nM
- Activity [24]: 12.7 nM
- Activity [25]: 30 nM
- Activity [26]: 63.2 nM
- Activity [27]: 74 nM
- Activity [28]: 30 nM

SMILES: CN1C[C@H](CN[11C](=O)OCc2ccccc2)C[C@@H]2c3cccc4c3c(cn4C)C[C@H]21 [[11C]-METERGOLINE]
- logD [29]: 3.3
- Drug uptake [30]: Not Active
- Drug uptake [31]: Not Active
- Drug uptake [32]: 0.3 %ID
- fraction unbound at 10 min [33]: < 0.01
- Drug uptake [34]: Active
- Drug uptake [35]: Not Active
- Fu [36]: 0.55%
- Drug uptake (Brain): 0.01 %ID
